We go through nine compounds from PubChem BioAssay.

Molecules are shown by their SMILES. Active and inactive are the calls of the source.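 How the source made its calls, unless noted: active means GFP response above 150% of the DMSO level; inconclusive means fewer than 70 events counted for a yeast strain; inactive means the rest.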

A short description of experiment [1]: hit retest on RPL19A-GFP reporter strain – cell-based, S. cerevisiae, flow cytometry, cherry picks, mother/daughter gates, confirmation (AID 2270;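 active means GFP response below 50% of the DMSO control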). The note with it: 3 h, at 10 µM, stronger effect = lower value, 100 = same GFP as DMSO wells.
Experiment [2] can be described thus: yeast TOR pathway reporter LAP4-GFP change – cell-based, cherry picks, flow cytometry, mother/daughter gates, confirmation (AID 2271;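 active means GFP response above 150% of the DMSO control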;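 further: ratio of sample to DMSO plate mean so 100% equals DMSO level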). The note with it: S. cerevisiae LAP4-GFP strain, 3 h, at 10 µM, stronger effect = higher value, 100 means same as DMSO control. In a few lines: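 Material: Alexa 633-stained baker's yeast GFP-fusion strain; Compound dosing: single test-compound dose, 10 µM final; Incubation: 30 °C, 3 h compound incubation, rotating; Detection: HT flow cytometry, GFP fluorescence channel; Control set: positive rapamycin (400 ng/mL), negative DMSO.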

A short description of experiment [3]: TOR pathway reporter MEP2-GFP, retest of hits – S. cerevisiae, flow cytometry GFP, cherry picks, confirmation (AID 2272;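 active means GFP response above 150% of the DMSO control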;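 further: ratio of well signal to plate DMSO mean so 100% equals DMSO level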). As to conditions: S. cerevisiae MEP2-GFP strain, 3 h, at 10 µM, stronger effect = higher value.
Experiment [4] can be described thus: yeast AGP1-GFP fluorescence change, single-dose – cell-based, flow cytometry, S. cerevisiae, cherry picks, confirmation (AID 2273).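 Further: median GFP channel fluorescence over the whole cell population gate.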 The note with it: S. cerevisiae AGP1-GFP strain, 3 h, at 10 µM.
A short description of experiment [5]: TOR pathway CIT2 reporter hit retest – S. cerevisiae, GFP fusion, cherry picks, mother/daughter gates, confirmation (AID 2274). The note with it: S. cerevisiae CIT2-GFP strain, flow cytometry, 3 h, at 10 µM, stronger effect = higher value.
The mark [6] stands for this setting: measured here: daughter cell gate.
The mark [7] stands for this setting: measured here: mother cell gate.
Where [8] appears, read: measured here: daughter cell gate response.
Where [9] appears, read: measured here: mother cell gate response.

Consider `O=C1CC(c2ccccc2)CN1S(=O)(=O)c1ccccc1` (centres undefined), for which the GFP response vs DMSO is 98.4% (inactive) in experiment [1], 96.4% in experiment [1] (setting [6]), 98.9% in experiment [1] (setting [7]) and 105% (inactive) in experiment [3]. Moreover, the GFP response relative to DMSO in experiment [2] was 97.9% (inactive); in experiment [2] (setting [8]) it was 99.2%; in experiment [2] (setting [9]), 97.2%. Besides, the GFP response, % of DMSO in experiment [4] was 101% (inactive); in experiment [5], 103% (inactive); in experiment [5] (setting [6]), 103%; in experiment [5] (setting [7]) it was 103%.
Regarding `O=C1CC(SCc2nc3ccccc3[nH]2)C(=O)N1c1cccc(F)c1` (centres undefined), the GFP response vs DMSO is 98.7% (inactive) in experiment [1], 99.3% in experiment [1] (setting [6]), 97.5% in experiment [1] (setting [7]) and 99.3% (inactive) in experiment [3]. Besides, the GFP response relative to DMSO was 104% (inactive) in experiment [2], 105% in experiment [2] (setting [8]) and 105% in experiment [2] (setting [9]). Also, the GFP response, % of DMSO was 102% (inactive) in experiment [4], 103% (inactive) in experiment [5], 103% in experiment [5] (setting [6]) and 103% in experiment [5] (setting [7]).
Regarding `CCN1C(=O)/C(=C\C(=O)c2cccs2)c2cc(Br)ccc21`, the GFP response vs DMSO in experiment [1] was 97.6% (inactive); in experiment [1] (setting [6]), 96.7%; in experiment [1] (setting [7]), 97.2%; in experiment [3], 104% (inactive). Besides, the GFP response relative to DMSO is 144% (inactive) in experiment [2], 128% in experiment [2] (setting [8]) and 140% in experiment [2] (setting [9]). Also, the GFP response, % of DMSO in experiment [4] is 94.5% (inactive); in experiment [5], 99.3% (inactive); in experiment [5] (setting [6]), 104%; in experiment [5] (setting [7]), 92.1%.
As to `Cc1cccn2c(=O)c(/C=C(\C#N)C(=O)NCc3ccco3)c(N3CCC(C(N)=O)CC3)nc12`, the GFP response vs DMSO is 89.5% (inactive) in experiment [1], 90.9% in experiment [1] (setting [6]), 91.4% in experiment [1] (setting [7]) and 103% (inactive) in experiment [3]. The GFP response relative to DMSO was 99.8% (inactive) in experiment [2], 99.7% in experiment [2] (setting [8]) and 100% in experiment [2] (setting [9]). Also, the GFP response, % of DMSO is 101% (inactive) in experiment [4], 92.2% (inactive) in experiment [5], 95.2% in experiment [5] (setting [6]) and 92.8% in experiment [5] (setting [7]).
Regarding `COc1cc(NC(=O)c2ccc(C)cc2)ccc1NC(=O)c1cc2ccccc2o1`, the GFP response vs DMSO is 95.4% (inactive) in experiment [1], 86% in experiment [1] (setting [6]), 85.2% in experiment [1] (setting [7]) and 99% (inactive) in experiment [3]. The GFP response relative to DMSO in experiment [2] is 95.7% (inactive); in experiment [2] (setting [8]), 91%; in experiment [2] (setting [9]) it was 91%. The GFP response, % of DMSO was 109% (inactive) in experiment [4], 100% (inactive) in experiment [5], 88.4% in experiment [5] (setting [6]) and 89.5% in experiment [5] (setting [7]).
Take `COC(=O)c1ccc(Sc2ccccn2)c([N+](=O)[O-])c1`: the GFP response vs DMSO in experiment [1] is 97.8% (inactive); in experiment [1] (setting [6]), 101%; in experiment [1] (setting [7]), 97.7%; in experiment [3] it was 109% (inactive). Also, the GFP response relative to DMSO in experiment [2] is 99.5% (inactive); in experiment [2] (setting [8]), 101%; in experiment [2] (setting [9]), 100%. Further, the GFP response, % of DMSO in experiment [4] is 98% (inactive); in experiment [5], 105% (inactive); in experiment [5] (setting [6]), 105%; in experiment [5] (setting [7]) it was 104%.
For `Cc1cc(C)nc(/N=c2/ssnc2Cl)c1`, the GFP response vs DMSO in experiment [1] was 88.7% (inactive); in experiment [1] (setting [6]), 87.3%; in experiment [1] (setting [7]), 86.4%; in experiment [3], 107% (inactive). In addition, the GFP response relative to DMSO is 142% (inactive) in experiment [2], 131% in experiment [2] (setting [8]) and 143% in experiment [2] (setting [9]). In addition, the GFP response, % of DMSO is 111% (inactive) in experiment [4], 124% (inactive) in experiment [5], 110% in experiment [5] (setting [6]) and 116% in experiment [5] (setting [7]).
In the case of `CCCc1[nH]nc2c1C(c1ccccc1OCC)C(C#N)=C(N)O2` (centres undefined), the GFP response vs DMSO in experiment [1] is 98.4% (inactive); in experiment [1] (setting [6]) it was 99.5%; in experiment [1] (setting [7]), 98%; in experiment [3] it was 100% (inactive). For the same compound, the GFP response relative to DMSO in experiment [2] is 99.8% (inactive); in experiment [2] (setting [8]), 98.7%; in experiment [2] (setting [9]), 101%. Further, the GFP response, % of DMSO is 102% (inactive) in experiment [4], 99.1% (inactive) in experiment [5], 96.5% in experiment [5] (setting [6]) and 98.7% in experiment [5] (setting [7]).
As to `O=C(CCc1ccc(S(=O)(=O)N2CCOCC2)cc1)Oc1ccccc1`, the GFP response vs DMSO was 99.6% (inactive) in experiment [1], 101% in experiment [1] (setting [6]), 99.2% in experiment [1] (setting [7]) and 123% (inactive) in experiment [3]. Also, the GFP response relative to DMSO was 111% (inactive) in experiment [2], 112% in experiment [2] (setting [8]) and 109% in experiment [2] (setting [9]). Moreover, the GFP response, % of DMSO in experiment [4] was 97.2% (inactive); in experiment [5] it was 110% (inactive); in experiment [5] (setting [6]), 110%; in experiment [5] (setting [7]), 109%.
